The source made the active and inactive calls.
What was measured:
[1] = system: Mus musculus; assay: Antidepressant activity in albino CD-1 mouse assessed as potentiation of L-dopa-induced effect up to 40 mg/kg, ip; format: functional, organism-based; set-up: dose 40 mg/kg
Procedure, shortened: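 Compound was given ip in distilled water to male CD-1 mice. Potentiation of stimulation induced by L-Dopa (100 mg/kg ip) was assessed.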

[2] = system: Mus musculus; assay: Antidepressant activity in albino CD-1 mouse assessed as inhibition of reserpine-induced sedation up to 40 mg/kg, ip; format: functional, organism-based; set-up: dose 40 mg/kg
Procedure, shortened: (§1)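 CD-1 male mice were dosed ip in distilled water 60-90 min before challenge with reserpine (4 mg/kg ip). Hypothermia, sedation and ptosis were assessed. Rectal temperature was taken with a tele-thermometer fitted with a small-animal probe.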

[3] = system: Mus musculus; assay: Anticonvulsant activity in albino CD-1 mouse assessed as protection against pentylenetetrazol-induced tonic seizure ratio at 40 mg/kg, ip administered 60 to 90 mins before pentylenetetrazol challenge relative to control; format: functional; conditions: route intraperitoneal
Procedure, shortened: (§2)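 Male CD-1 mice (18-25 g), 8-10 per group, received saline (1 ml/100 g) or compound (40 mg/kg) ip 60-90 min before seizure induction. Seizures were induced by iv infusion of 0.5% pentylenetetrazole solution. The minimal (clonic) and maximal (tonic) seizure thresholds were determined.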

[4] = Acute toxicity in ip dosed albino CD-1 mouse after 24 hrs; format: organism-based; conditions: in vivo
Procedure, shortened: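 Male albino CD-1 mice (18-25 g), groups of eight. Each mouse got a single ip injection of compound dissolved in distilled water. Lethality was scored 24 hr after dosing. LD50 was calculated with 95% confidence limits by the Litchfield and Wilcoxon method.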

[5] = system: Mus musculus; assay: Neurotoxicity against ip dosed albino CD-1 mouse assessed as time of peak effect by rotarod test; format: toxicity, organism-based; conditions: in vivo
Procedure, shortened: (§3)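 Male CD-1 mice (18-25 g), five per group, were dosed ip in distilled water. The endpoint was failure to stay for 1 min on a horizontal rod rotating at 6 rpm. Time of peak effect was determined on the rod, and TD50 was measured at that time. TD50 is given with 95% confidence limits by Litchfield-Wilcoxon.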

[6] = system: Mus musculus; assay: Antiparkinson activity in albino CD-1 mouse assessed as inhibition of oxotremorine-induced salivation at 100 mg/kg, ip; format: functional; set-up: scale not given: the % may be the effect or the level left
Procedure, shortened: (§4)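 Five male CD-1 mice per group were pretreated ip with saline or compound 60-90 min before oxotremorine 1.0 mg/kg ip. Oxotremorine-induced hypothermia or salivation was then assessed.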

[7] = system: Mus musculus; assay: Analgetic activity in albino CD-1 mouse assessed as inhibition of thermally-induced pain at 20 to 40 mg/kg, ip relative to control; format: functional; set-up: scale not given: the % may be the effect or the level left; conditions: dose mg/kg 20-40; route intraperitoneal
Procedure, shortened: (§5)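 Male albino CD-1 mice (18-25 g) were given compound ip in distilled water and tested 60-90 min later on a hot wire analgetic apparatus at 50°. Reaction times were compared with saline-pretreated controls. Each point used 5 treated and 20 control mice and is reported as mean ± SEM in seconds. Statistics were analysis of variance followed by t test or Mann-Whitney U.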

[8] = system: Mus musculus; assay: Toxicity in albino CD-1 mouse assessed as reduction of rectal temperature at 40 mg/kg, ip; format: organism-based; set-up: dose 40 mg/kg, route intraperitoneal; conditions: in vivo
Procedure, shortened: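 Rectal temperature of male CD-1 mice was recorded by tele-thermometer with a small-animal probe at time of peak activity (60-90 min) after 40 mg/kg ip in distilled water.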

[9] = system: Mus musculus; assay: Analgetic activity in albino CD-1 mouse assessed as inhibition of thermally-induced pain at 10 to 20 mg/kg, ip; format: functional, organism-based; procedure, shortened: as §5
[10] = system: Ileum; assay: Antispasmodic activity in guinea pig ileum assessed as inhibition of barium chloride-induced spasm at 5 x 10^-7 M; format: functional; conditions: Cavia porcellus
Procedure, shortened: (§6)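 Isolated guinea pig ileum (both sexes) was suspended in Krebs' solution at 37 ± 0.5°, gassed with 95% O2-5% CO2. Antihistaminic, anticholinergic and nonselective antispasmodic activity were measured.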

[11] = system: Mus musculus; assay: Antiparkinson activity in albino CD-1 mouse assessed as inhibition of oxotremorine-induced hypothermia at 40 mg/kg, ip; format: functional, organism-based; set-up: dose 40 mg/kg; procedure, shortened: as §4
[12] = system: Mus musculus; assay: Antiparkinson activity in albino CD-1 mouse assessed as inhibition of oxotremorine-induced diarrhea, and tremors at 5 to 40 mg/kg, ip; format: functional, organism-based
[13] = system: Mus musculus; assay: Antipsychotic activity in ip dosed albino CD-1 mouse assessed as spontaneous motor activity for 15 mins intervals for 2 hrs by conditioned avoidance test; format: functional; conditions: for ED50: CD-1, ip
[14] = system: Mus musculus; assay: Toxicity in ip dosed albino CD-1 mouse assessed as muscle weakness and flaccidity; format: organism-based, Muscle tissue; conditions: in vivo
[15] = system: Mus musculus; assay: Neuromuscular blocking activity in albino CD-1 mouse up to 20 mg/kg, ip; format: organism-based; set-up: dose 20 mg/kg, route intraperitoneal; conditions: in vivo
Procedure, shortened: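 Male CD-1 mice were dosed ip in distilled water and tested 60-90 min later. Neuromuscular blockade was judged by ability to remain on a wire mesh screen inclined at 60°.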

[16] = Neurotoxicity against ip dosed albino CD-1 mouse by rotarod test; format: toxicity, organism-based; conditions: in vivo; procedure, shortened: as §3
[17] = system: Mus musculus; assay: Analgetic activity in albino CD-1 mouse assessed as inhibition of thermally-induced pain at 10 to 15 mg/kg, ip relative to control; format: functional; conditions: dose mg/kg 10-15; route intraperitoneal; procedure, shortened: as §5
[18] = system: Ileum; assay: Antispasmodic activity in guinea pig ileum assessed as inhibition of acetylcholine-induced contraction at 10^-8 to 10^-6 M; format: functional, tissue-based; conditions: Cavia porcellus; procedure, shortened: as §6
[19] = system: Mus musculus; assay: Acute toxicity in ip dosed albino CD-1 mouse assessed as mortality after 2 to 3 hrs; format: organism-based; conditions: in vivo
[20] = system: Mus musculus; assay: Anticonvulsant activity in albino CD-1 mouse assessed as protection against pentylenetetrazol-induced clonic seizure ratio at 40 mg/kg, ip administered 60 to 90 mins before pentylenetetrazol challenge relative to control; format: functional; conditions: route intraperitoneal; procedure, shortened: as §2
[21] = system: Mus musculus; assay: Antidepressant activity in albino CD-1 mouse assessed as inhibition of reserpine-induced ptosis up to 40 mg/kg, ip; format: functional, organism-based; set-up: dose 40 mg/kg; procedure, shortened: as §1
[22] = system: Mus musculus; assay: Antidepressant activity in albino CD-1 mouse assessed as inhibition of reserpine-induced hypothermia up to 40 mg/kg, ip; format: functional, organism-based; set-up: dose 40 mg/kg; procedure, shortened: as §1
[23] = system: Ileum; assay: Antispasmodic activity in guinea pig ileum assessed as inhibition of histamine-induced contraction at 10^-8 to 10^-6 M; format: functional, tissue-based; conditions: Cavia porcellus; procedure, shortened: as §6
[24] = system: Mus musculus; assay: Antiparkinson activity in ip dosed albino CD-1 mouse assessed as inhibition of oxotremorine-induced diarrhea, and tremors; format: functional, organism-based
[25] = system: Mus musculus; assay: Analgetic activity in albino CD-1 mouse assessed as inhibition of thermally-induced pain at 5 mg/kg, ip; format: functional, organism-based; set-up: dose 5 mg/kg; procedure, shortened: as §5
[26] = system: Mus musculus; assay: Antiparkinson activity in albino CD-1 mouse assessed as inhibition of oxotremorine-induced diarrhea, and tremors at 5 mg/kg, ip; format: functional; set-up: scale not given: the % may be the effect or the level left; conditions: route intraperitoneal
[27] = system: Mus musculus; assay: Antiparkinson activity in albino CD-1 mouse assessed as inhibition of oxotremorine-induced diarrhea, and tremors at 20 to 40 mg/kg, ip; format: functional; set-up: scale not given: the % may be the effect or the level left; conditions: dose mg/kg 20-40; route intraperitoneal

For `CCN(C)[C@H]1CCN([C@@H]2Cc3ccccc3Sc3ccc(Cl)cc32)C1`, the Activity [1] was “inactive”, the Activity [2] was “inactive” and the Ratio [3] was 1. The LD50 at 24 h [4] was 177 mg/kg, the Time [5] was 60 min and the Activity ([6]; route intraperitoneal) was 27%. The Activity [7] was 23%, the T [8] was 5.1 °C and the Activity [9] was “Active”. The inhibition at 0.5 µM [10] was 40%, the Activity [11] was “inactive” and the Activity [12] was “Active”. The Activity [13] was “Dose-dependent effect”, the ED50 [13] was 12 mg/kg and the Activity [14] was “Toxic”. For the same compound, the Activity [15] was “Non-toxic”, the TD50 [16] was 12.5 mg/kg and the “fold change (FC)” value [17] was 1.5. For the same compound, the inhibition [18] was “Active”, the Activity [19] was “Toxic” and the Ratio [20] was 1.27. For the same compound, the Activity [21] was “inactive”, the Activity [22] was “inactive” and the inhibition [23] was “Active”. For the same compound, the Activity [24] was “Dose-dependent effect”.

With `CCN(C)[C@@H]1CCN([C@H]2Cc3ccccc3Sc3ccc(Cl)cc32)C1` the Activity [1] was “inactive”, the Activity [2] was “inactive” and the Ratio [3] was 0.73. For the same compound, the LD50 at 24 h [4] was 186 mg/kg, the Time [5] was 60 min and the Activity [6] was “inactive”. The Activity [7] was 23%, the T [8] was 5.1 °C and the Activity [9] was “Active”. For the same compound, the inhibition at 0.5 µM [10] was 40%, the Activity [11] was “inactive” and the Activity [12] was “Active”. For the same compound, the Activity [13] was “Dose-dependent effect”, the ED50 [13] was 12 mg/kg and the Activity [14] was “Toxic”. The Activity [15] was “Non-toxic”, the TD50 [16] was 13.6 mg/kg and the “fold change (FC)” value [17] was 1.5. For the same compound, the inhibition [18] was “Active”, the Activity [19] was “Toxic” and the Ratio [20] was 1.24. For the same compound, the Activity [21] was “inactive”, the Activity [22] was “inactive” and the inhibition [23] was “Active”. The Activity [24] was “Dose-dependent effect”.

In the case of `CCN(C)[C@H]1CCN([C@H]2Cc3ccccc3Sc3ccc(Cl)cc32)C1`, the Activity [1] is reported as “inactive”, the Activity [2] is reported as “inactive” and the Ratio [3] is reported as 0.93. The LD50 at 24 h [4] was 175 mg/kg, the Time [5] was 60 min and the Activity [6] was “inactive”. The Activity [7] was 23%, the T [8] was 5.1 °C and the Activity [9] was “Active”. The inhibition at 0.5 µM [10] was 40%, the Activity [11] was “inactive” and the Activity [12] was “Active”. The Activity [13] was “Dose-dependent effect”, the ED50 [13] was 6.8 mg/kg and the Activity [25] was “Active”. The Activity [14] was “Toxic”, the Activity [26] was 60% and the Activity [15] was “Non-toxic”. For the same compound, the Activity [27] was 93%, the TD50 [16] was 6.2 mg/kg and the “fold change (FC)” value [17] was 1.5. The inhibition [18] was “Active”, the Activity [19] was “Toxic” and the Ratio [20] was 1.16. The Activity [21] was “inactive”, the Activity [22] was “inactive” and the inhibition [23] was “Active”. The Activity [24] was “Dose-dependent effect”.

With `CCN(C)[C@@H]1CCN([C@@H]2Cc3ccccc3Sc3ccc(Cl)cc32)C1` the Activity [1] was “inactive”, the Activity [2] was “inactive” and the Ratio [3] was 0.75. It also gave an LD50 at 24 h [4] of 217 mg/kg, a Time [5] of 60 min and an Activity ([6]; route intraperitoneal) of 60%. For the same compound, the Activity [7] was 23%, the T [8] was 5.1 °C and the Activity [9] was “Active”. The inhibition at 0.5 µM [10] was 40%, the Activity [11] was “inactive” and the Activity [12] was “Active”. For the same compound, the Activity [13] was “Dose-dependent effect”, the ED50 [13] was 6.4 mg/kg and the Activity [25] was “Active”. The Activity [14] was “Toxic”, the Activity [26] was 60% and the Activity [15] was “Non-toxic”. For the same compound, the Activity [27] was 93%, the TD50 [16] was 6.4 mg/kg and the “fold change (FC)” value [17] was 1.5. For the same compound, the inhibition [18] was “Active”, the Activity [19] was “Toxic” and the Ratio [20] was 1.08. The Activity [21] was “inactive”, the Activity [22] was “inactive” and the inhibition [23] was “Active”. The Activity [24] was “Dose-dependent effect”.

Reference: ChEMBL document CHEMBL3272322, “8-chloro-(S)- and -(R)-10-((S)-and -(R)-3'-methylethylaminopyrrolidino)- 10,11-dihydrodibenzo(b,f)thiepins. Synthesis and pharmacological studies” (J Med Chem, 1976)
